Assay [1] can be described thus: Cytotoxicity against human SKOV3 cells after 2 days by MTT assay. The note with it: SK-OV-3, 48 h. The class given is functional, cell-based. Summed up: (§1)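 Cells grown in medium with 10% heat-inactivated FBS at 37 C under 5% CO2. Compounds dissolved in medium with 1% DMSO; controls received 1% DMSO. After 2 days, MTT (10 mg/mL) added for 4 h, formazan dissolved in DMSO and absorbance read at 570/630 nm. Survival taken relative to negative control; IC50 by Bliss method (n = 5), at least three independent experiments.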
Background: Tetrazolium assays rely on reduction of a dye to a coloured formazan, in cell work by metabolically active cells.

The subject of assay [2] is NCI-H460. The assay can be described thus: Cytotoxicity against human NCI-H460 cells after 2 days by MTT assay. The note with it: NCI-H460, 48 h. The class given is functional, cell-based. Summed up: as §1
In assay [3] the test system is A549. The assay can be described thus: Cytotoxicity against human A549 cells after 2 days by MTT assay. The class given is functional, cell-based. The note with it: A549, 48 h. Summed up: as §1
Assay [4] deals with MGC-803. Kind of assay: Cytotoxicity against human MGC803 cells after 2 days by MTT assay. The assay is classed as functional, cell-based. The note with it: MGC-803, 48 h. Summed up:
as §1

Assay [5] relates to HepG2. The assay can be described thus: Cytotoxicity against human HepG2 cells after 2 days by MTT assay. The assay is classed as functional, cell-based. The note with it: HepG2, 48 h. Summed up: as §1
A short description of assay [6]: Cytotoxicity against human T24 cells after 2 days by MTT assay. The class given is functional, cell-based. The note with it: T-24, 48 h. Summed up:
as §1

The subject of assay [7] is HUVEC. The assay can be described thus: Cytotoxicity against human HUVEC cells after 2 days by MTT assay. The class given is cell-based. The note with it: 48 h. Summed up: as §1
Assay [8] can be described thus: Cytotoxicity against human SPCA2 cells after 2 days by MTT assay. The note with it: SPCA2, 48 h. The class given is functional, cell-based. Summed up:
as §1

Where only a bound is given, the exact number is not on record here.

For the compound `O/N=C1/C(c2c[nH]c3ccc(Br)cc23)=Nc2ccc(Br)cc21`, the IC50 – broadly, the midpoint of a concentration-inhibition curve – in assay [1] is 19.2 µM; in assay [2] it was 18.9 µM; in assay [3], 16.2 µM; in assay [4] it was 13.2 µM; in assay [5], 14.3 µM; in assay [6], 12.5 µM. The values for the IC50 in assay [7] and in assay [8] were more than 100 µM and 11.6 µM, respectively.
As for `C=CCO/N=C1/C(c2c[nH]c3ccccc23)=Nc2ccccc21`, the IC50 in assay [1] was determined as 26.7 µM; in assay [2] it was 24.5 µM; in assay [3], 30.9 µM; in assay [4] it was 24.3 µM; in assay [5] it was 31.3 µM; in assay [6] it was 32.1 µM. Besides, the IC50 in assay [7] is more than 100 µM; in assay [8] it was 26.9 µM.
`O/N=C1/C(c2c[nH]c3ccccc23)=Nc2ccccc21`: the IC50 in assay [1] was found to be 15.9 µM; in assay [2], 22.5 µM; in assay [3], 21.8 µM; in assay [4], 20.6 µM; in assay [5], 20.4 µM; in assay [6], 27.4 µM. In addition, the IC50 is more than 100 µM in assay [7] and 20.4 µM in assay [8].
Regarding `FC(F)(F)c1ccc(CO/N=C2/C(c3c[nH]c4ccccc34)=Nc3ccccc32)cc1`, the IC50 in assay [1] is 24.2 µM; in assay [2] it was 24.1 µM; in assay [3], 21.9 µM; in assay [4] it was 30.6 µM; in assay [5] it was 22.3 µM; in assay [6] it was 18.9 µM. The results for the half-maximal inhibitory concentration (IC50) in assay [7] and in assay [8] were more than 100 µM and 21.2 µM, respectively.
In the case of `N#Cc1ccc2c(c1)/C(=N\OCc1ccccc1)C(c1c[nH]c3ccc(C#N)cc13)=N2`, the IC50 is 16.6 µM in assay [1]; 14.5 µM in assay [2]; 14.2 µM in assay [3]; 15.5 µM in assay [4]; 25.1 µM in assay [5]; 18.6 µM in assay [6]. In addition, the IC50 is more than 100 µM in assay [7] and 19.3 µM in assay [8].
As for `Fc1ccc(CO/N=C2/C(c3c[nH]c4ccccc34)=Nc3ccccc32)cc1`, the IC50 in assay [1] came to 29 µM; in assay [2] it was 20.7 µM; in assay [3], 27 µM; in assay [4] it was 33 µM; in assay [5], 35.5 µM; in assay [6] it was 23.1 µM. The IC50 is more than 100 µM in assay [7] and 25.9 µM in assay [8].
For `Cc1ccc2c(c1)/C(=N\O)C(c1c[nH]c3ccc(C)cc13)=N2`, the concentration for half-maximal inhibition (IC50) in assay [1] amounted to 11.1 µM; in assay [2] it was 18.3 µM; in assay [3], 11.2 µM; in assay [4], 9.47 µM; in assay [5], 10.7 µM; in assay [6], 8.78 µM. For the same compound, the IC50 in assay [7] is more than 100 µM; in assay [8], 19.6 µM.
As to `FC(F)(F)c1ccc(CO/N=C2/C(c3c[nH]c4ccc(Br)cc34)=Nc3ccc(Br)cc32)cc1`, the IC50 in assay [1] is 10.2 µM; in assay [2], 11.2 µM; in assay [3], 8.45 µM; in assay [4] it was 11.1 µM; in assay [5] it was 11.1 µM; in assay [6] it was 9.88 µM. The IC50 was more than 100 µM in assay [7] and 12.4 µM in assay [8].
As for `Cc1cccc2c1/C(=N\O)C(c1c[nH]c3cccc(C)c13)=N2`, the IC50 in assay [1] turned out to be 27 µM; in assay [2] it was 24.2 µM; in assay [3], 44.9 µM; in assay [4], 25 µM; in assay [5], 21.3 µM; in assay [6], 15 µM. Moreover, the figures for the IC50 in assay [7] and in assay [8] were more than 100 µM and 42.2 µM, respectively.
